Shown are actives, neighbours in structure and some others; about 1.9% of the full set was active somewhere.
TDP2 absorb: TDP2 (human) inhibition, absorbance primary screen. recombinant TDP2, T5PNP hydrolysis, p-nitrophenol absorbance 415 nm. inhibition, % at 12.8 µM. 0.34% of 370,000 active;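 active = inhibition above the mean of all tested compounds plus 3 SD, set per campaign, cut at about 25% in these data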;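 note: 0% = DMSO with enzyme and 100% = buffer with substrate but no TDP2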
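Test system: Human TDP2 enzyme | Reagent: 5 mM T5PNP | Compound dosing: 12.8 µM single point, 1% DMSO | Incubation: Enzyme reaction with compound for 2 h at 37 °C | Technique: p-Nitrophenol epi absorbance | Read-out: % inhibition relative to enzyme-containing and enzyme-free wells | Benchmarks: High control without enzyme, low control DMSO plus TDP2 | Replicates: Singlicate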
LEDGF integ inh: blocks HIV-1 LEDGF/p75-dependent DNA integration | inhibition, % at 3.7 µM | AID 743269 | 0.64% of 370,000 active | TR-FRET IN-LEDGF/p75 DNA integration, Eu/Cy5;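 active = inhibition above the screen-wide mean plus 3 SD, cut at about 13% in these data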;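 note: signal is the Cy5 over europium emission ratio at 671 and 618 nm; 0% = plate median of compound wells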
MBD2 inh: inhibitors of human MBD2 binding to methylated oligonucleotide. Q9UBB5. TR-FRET. inhibition, % at 4.4 µM. 0.31% of 370,000 active. AID 686964; in the data active = inhibition above about 13%
Target sequence (Q9UBB5 whole entry, looked up): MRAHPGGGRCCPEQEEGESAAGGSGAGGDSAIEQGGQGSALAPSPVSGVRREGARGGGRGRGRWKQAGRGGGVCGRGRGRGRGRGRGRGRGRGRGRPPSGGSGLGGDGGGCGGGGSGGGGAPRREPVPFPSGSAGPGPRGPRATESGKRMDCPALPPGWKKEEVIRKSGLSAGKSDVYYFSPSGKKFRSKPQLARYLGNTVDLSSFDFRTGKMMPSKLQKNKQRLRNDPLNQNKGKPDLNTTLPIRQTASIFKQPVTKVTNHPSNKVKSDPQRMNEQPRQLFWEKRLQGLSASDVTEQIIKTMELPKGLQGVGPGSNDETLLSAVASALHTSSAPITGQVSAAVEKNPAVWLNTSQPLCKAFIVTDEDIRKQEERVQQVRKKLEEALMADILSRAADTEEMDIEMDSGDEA
Rin1 Abl inh: human Rin1-Abl interaction inhibition. P00519+Q13671. inhibition, % at 7.35 µM. 0.4% of 360,000 active. TR-FRET Rin1/Abl binding, biochemical. AID 588664; in the data active = inhibition above about 5%, passing the limit was not always enough
UHRF1 MBD2 ctr: UHRF1 methyl-DNA binding inhibition. 0.75% of 370,000 active. UHRF1 binding to methylated oligo, TR-FRET. AID 687016. Q96T88. inhibition, % at 4.4 µM; in the data active = inhibition above about 21%;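 note: UHRF1 SRA domain binding a hemimethylated CpG hairpin DNA probe; 0% = median of test compound wells and 100% = reference inhibitor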
Rin1-Abl confirm: confirmation of inhibitors of human Rin1-Abl interaction | AID 602124 | shares compounds with Rin1 Abl inh | TR-FRET Rin1-Abl binding, purified proteins | inhibition, % at 7.35 µM | 49% of 1,300 active
GFP quench-1: GFP fluorescence interference artifact | shares compounds with Rin1 Abl inh | inhibitors/quenchers counterscreen | inhibition, % at 6.75 µM | 8.5% of 1,300 active;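 note: ABL1-eGFP fusion protein alone without its partner RIN1-SBP; 0% = protein with vehicle and 100% = wells lacking protein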
GFP quench dose: GFP fluorescence interference dose response. shares compounds with Rin1 Abl inh. 230 tested, under 10 active. GFP fluorescence interference/quenching counterscreen. IC50, µM; call rule not given here;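 note: ABL1-eGFP fusion protein alone without its RIN1 binding partner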
GFP quench-2: GFP quenching artifact for Rin1-Abl inhibitor hits; IC50, µM; GFP fluorescence quenching counterscreen, biochemical; 25 tested, under 10 active; AID 602397; shares compounds with Rin1 Abl inh; call rule not given here
The depositor's hits bear a star. Cut-off read from the data, not from the text of the source, unless noted: active = inhibition above about 6.5%; inactive = the rest.

For CC(=O)c1ccc(OCCCC(=O)N2CCN(S(=O)(=O)c3ccc(C)cc3C)CC2)cc1 the results were TDP2 absorb 10, LEDGF integ inh 0, MBD2 inh 1, Rin1 Abl inh 7.5*, UHRF1 MBD2 ctr -1, Rin1-Abl confirm 0 and GFP quench-1 0.
Oc1[nH]c2ccccc2c1N=Nc1nc2ccccc2s1 was read as TDP2 absorb -14, LEDGF integ inh 5, MBD2 inh -5, Rin1 Abl inh -4 and UHRF1 MBD2 ctr 2.
Screening CC(=O)CCN1CCSCCS1(=O)=O returned TDP2 absorb 0, LEDGF integ inh 3, MBD2 inh 2 and UHRF1 MBD2 ctr 0.
`C[C@H](NC(=O)C1CCN(C(=O)[C@@H]2CCCN2C(=O)OC(C)(C)C)CC1)C(=O)NCc1ccc(F)cc1` gave TDP2 absorb 2, LEDGF integ inh 1, MBD2 inh 1, Rin1 Abl inh -4 and UHRF1 MBD2 ctr -2.
CC1CC(C)CN(C(=O)C2CCN(c3cncnc3)CC2)C1 (configuration not stated) was read as TDP2 absorb 7, LEDGF integ inh -1, MBD2 inh 2 and UHRF1 MBD2 ctr 0.
For OCCNc1ncnc2c1ncn2[C@H]1CN(Cc2ccc(-c3ccccc3)cc2)C[C@@H](CO)O1 the results were Rin1 Abl inh 24*, Rin1-Abl confirm 28*, GFP quench-1 0 and GFP quench dose >68.
Screening Cc1ccsc1C(=O)NNC(=O)c1ccc(NS(=O)(=O)c2cccs2)cc1 returned TDP2 absorb 3, LEDGF integ inh -3, MBD2 inh -1, Rin1 Abl inh 10*, UHRF1 MBD2 ctr -5, Rin1-Abl confirm -1 and GFP quench-1 -1.
Cc1ccc(S(=O)(=O)c2nnn3c2nc(N2CCOCC2)c2ccccc23)c(C)c1 was read as TDP2 absorb -8, LEDGF integ inh -2, MBD2 inh 7, Rin1 Abl inh 46*, UHRF1 MBD2 ctr 4, Rin1-Abl confirm 30* and GFP quench-1 0.
`CN(CCc1ccccc1)C(=O)c1ccc(NC(=O)Cc2ccc(NC(=O)C3CCN(C(=O)c4ccccc4)CC3)cc2)cc1` gave TDP2 absorb -4, LEDGF integ inh 3, MBD2 inh 1, Rin1 Abl inh 41*, UHRF1 MBD2 ctr 3, Rin1-Abl confirm 42*, GFP quench-1 1, GFP quench dose >67 and GFP quench-2 >68.
`CC(=O)Nc1cccc(-c2ccnc3c2CC(C(=O)NCc2ccc(N4CCN(C)CC4)cc2)O3)c1` (configuration not stated) gave TDP2 absorb -4, LEDGF integ inh 5, MBD2 inh -1, Rin1 Abl inh 31*, UHRF1 MBD2 ctr 4, Rin1-Abl confirm 28*, GFP quench-1 -1 and GFP quench dose >68.
COc1ccc(C2C(C(=O)N3CCOCC3)CC(=O)N2c2ccc(OC)cc2)cc1 (configuration not stated) was read as TDP2 absorb 4, LEDGF integ inh 0, MBD2 inh 3 and UHRF1 MBD2 ctr 0.
`CC(=O)Nc1ccc(-c2ccnc3c2CC(C(=O)NCc2ccc(N4CCN(C)CC4)cc2)O3)cc1` (configuration not stated) gave TDP2 absorb -5, LEDGF integ inh 7, MBD2 inh 5, Rin1 Abl inh 14*, UHRF1 MBD2 ctr 4, Rin1-Abl confirm 14* and GFP quench-1 -1.
For Cc1onc(C(=O)N2CCN(C(c3ccccc3)c3ccccc3)CC2)c1Br the results were TDP2 absorb 1, LEDGF integ inh 6, MBD2 inh 2 and UHRF1 MBD2 ctr -3.
For CN1CCN(c2ccc(CNC(=O)C3Cc4c(-c5ccc(Cl)cc5)ccnc4O3)cc2)CC1 (configuration not stated) the results were TDP2 absorb 7, LEDGF integ inh -1, MBD2 inh -6, Rin1 Abl inh 15*, UHRF1 MBD2 ctr -4, Rin1-Abl confirm 9.5* and GFP quench-1 1.
For CC1=NN(c2ccccc2)C(=O)C1C(=S)SC1CC(=O)NC1=O (configuration not stated) the results were TDP2 absorb 10, LEDGF integ inh 2, MBD2 inh -10, Rin1 Abl inh 0 and UHRF1 MBD2 ctr -7.
Screening COc1ccc(-n2nnc3c(=O)n(CC(=O)N4CCCC4)cnc32)cc1 returned TDP2 absorb -7, LEDGF integ inh -5, MBD2 inh 4, Rin1 Abl inh 5.0*, UHRF1 MBD2 ctr 2, Rin1-Abl confirm -2 and GFP quench-1 0.
CCOC(=O)N1CCC(Nc2cc(C)nc3c(-c4ccccc4OC)c(C)nn23)CC1 was read as TDP2 absorb 2, LEDGF integ inh -2, MBD2 inh -1, Rin1 Abl inh 6.2*, UHRF1 MBD2 ctr 1, Rin1-Abl confirm 3 and GFP quench-1 -1.
Screening COc1ccc(NC(=O)NCCCN2CCN(c3ccc(F)cc3)CC2)cc1OC returned TDP2 absorb 5, LEDGF integ inh -3, MBD2 inh -2 and UHRF1 MBD2 ctr 1.
O=S1(=O)CC2c3ccc(F)cc3CN2CN1C1CCCC1 (configuration not stated) was read as TDP2 absorb -6, LEDGF integ inh 0, MBD2 inh 6 and UHRF1 MBD2 ctr 0.
Screening Cc1cccc(NC(=O)CSCC(=O)Nc2cc(Cl)ccc2N2CCN(C)CC2)c1 returned TDP2 absorb 12, LEDGF integ inh -1, MBD2 inh 3, Rin1 Abl inh -3 and UHRF1 MBD2 ctr 0.
`COc1ccc(C2C3=C(CC(C)(C)CC3=O)Oc3ncn(CCCn4ccnc4)c(=N)c32)cc1` (configuration not stated) gave TDP2 absorb -2, LEDGF integ inh -4, MBD2 inh 4, Rin1 Abl inh 4.5*, UHRF1 MBD2 ctr 1, Rin1-Abl confirm 10* and GFP quench-1 0.
CCCn1cc(S(=O)(=O)c2ccc(OC)cc2)c(=O)c2cc(OCC)ccc21 was read as TDP2 absorb -1, LEDGF integ inh 1, MBD2 inh 2, Rin1 Abl inh -1 and UHRF1 MBD2 ctr 2.
`Cc1cc(C=O)c(C)n1-c1cccc(C(=O)O)c1` gave TDP2 absorb 6, LEDGF integ inh 2, MBD2 inh 4, Rin1 Abl inh -1 and UHRF1 MBD2 ctr 8.

From PubChem
